Molecules are shown by their SMILES. The source made the active and inactive calls. No cut-off for these calls is given here.

The test system of test [1] is Salmonella typhimurium. As to the kind of experiment: Antibacterial activity against Salmonella typhimurium ATCC 14028 infected in 129X1/SvJ NRAMP +/+ mouse gallstone model assessed as log reduction in bacterial burden in gallblader at 4 mg/kg/day, ip administered from 5 to 15 consecutive days and measured on day 15. Type of test: functional, Salmonella enterica subsp. enterica serovar Typhimurium. The following applies: time 10 day. The method, boiled down: (§1)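 129X1/SvJ NRAMP+/+ mice given a lithogenic diet (chow plus 1% cholesterol, 0.5% cholic acid) for 8 weeks. Infected i.p. with ~10^3 CFU in 200 μL PBS. Treated daily i.p. on days 5–15 post-infection; vehicle 5% DMSO in PBS. Day 15: gallbladder, liver and spleen homogenized in 1 mL PBS, serially diluted and plated on LB agar (37 °C, 16 h) for CFU counts. One-way ANOVA with Tukey correction.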

Test [2] relates to Salmonella typhimurium. As to the kind of experiment: Antibacterial activity against Salmonella typhimurium ATCC 14028 infected in 129X1/SvJ NRAMP +/+ mouse gallstone model assessed as reduction in bacterial burden in liver at 2 mg/kg/day, ip administered from 5 to 15 consecutive days and measured on day 15. The test is classed as functional, organism-based. The following applies: Salmonella enterica subsp. enterica serovar Typhimurium, time 10.0 day. The method, boiled down:
as §1

The test system of test [3] is Salmonella typhimurium. As to the kind of experiment: Antibacterial activity against Salmonella typhimurium ATCC 14028 infected in 129X1/SvJ NRAMP +/+ mouse gallstone model assessed as reduction in bacterial burden in spleen at 2 mg/kg/day, ip administered from 5 to 15 consecutive days and measured on day 15. The following applies: Salmonella enterica subsp. enterica serovar Typhimurium, time 10.0 day. The test is classed as functional, organism-based. The method, boiled down: as §1

The test system of test [4] is Salmonella typhimurium. As to the kind of experiment: Antibiofilm activity against Salmonella typhimurium ATCC 14028 assessed as inhibition of biofilm formation incubated for 24 hrs by crystal violet staining based spectrophotometry. The test is classed as functional, organism-based, Salmonella enterica subsp. enterica serovar Typhimurium. The following applies: Salmonella enterica, ATCC 14028, 24 h. The method, boiled down:
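LB overnight cultures (37 °C) set to OD600 0.8, diluted 1:100 into TSB diluted 1:20 in water. Compound at 0.2–100 μM or DMSO added at inoculation. Grown 24 h at 30 °C with nutation, washed, heat-fixed (60 °C, 1 h), stained with crystal violet, dye solubilized in acetic acid, read at 570 nm. IC50 from variable-slope fit of % biofilm vs log concentration. Mean ± SD of three biological replicates.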

In test [5] the test system is Salmonella typhimurium. The test is described as follows: Antibiofilm activity against Salmonella typhimurium ATCC 14028 assessed as biofilm dispersal effect incubated for 24 hrs by crystal violet staining based spectrophotometry. Type of test: functional, organism-based, Salmonella enterica subsp. enterica serovar Typhimurium. The following applies: Salmonella enterica, ATCC 14028, 24 h. The method, boiled down:
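Biofilms grown 24 h at 30 °C with nutation in TSB diluted 1:20, from 1:100-diluted LB overnight cultures set to OD600 0.8. Crystal violet staining, acetic acid solubilization, 570 nm read-out. EC50 from variable-slope fit of % biofilm remaining vs log concentration. Mean ± SD of three biological replicates.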

Test [6] concerns Salmonella typhimurium. As to the kind of experiment: Antibacterial activity against Salmonella typhimurium ATCC 14028 infected in 129X1/SvJ NRAMP +/+ mouse gallstone model assessed as log reduction in bacterial burden in gallblader at 5 mg/kg/day, ip administered for 5 to 15 consecutive days of post infection and measured on day 15 in presence of 1 mg/kg/day ciprofloxacin. The test is classed as functional, Salmonella enterica subsp. enterica serovar Typhimurium. The following applies: time 10 day. The method, boiled down:
as §1

Test [7] relates to Salmonella typhimurium. As to the kind of experiment: Antibacterial activity against Salmonella typhimurium ATCC 14028 infected in 129X1/SvJ NRAMP +/+ mouse gallstone model assessed as log reduction in bacterial burden in gallblader at 10 mg/kg/day, ip administered from 5 to 15 consecutive days and measured on day 15 in presence of 1 mg/kg/day ciprofloxacin. Type of test: functional, Salmonella enterica subsp. enterica serovar Typhimurium. The following applies: time 10 day.

As to `O=C(O)c1cn(C2CC2)c2cc(N3CCNCC3)c(F)cc2c1=O` [CIPROFLOXACIN], the “log(activity)” value in the test on Salmonella typhimurium [1] turned out to be 3. The outcome in the test with Salmonella typhimurium [2] and in the test on Salmonella typhimurium [3] was Active.

A word on the IC50: it is the concentration that inhibits the measured activity by half. What is called EC50 is the concentration giving half of the maximal effect. As for `CN(Cc1ccsc1)CC1CCN(CCc2ccccc2F)CC1`, the IC50 in the test on Salmonella typhimurium [4] was found to be 5.7 µM. For the same molecule, the EC50 with Salmonella typhimurium [5] came to 829 µM. In addition, the “log(activity)” value in the test with Salmonella typhimurium [6] came to 2; with Salmonella typhimurium [7] it was 3.

The values above are taken from ChEMBL document CHEMBL5154764, “Development of small molecules that work cooperatively with ciprofloxacin to clear salmonella biofilms in a chronic gallbladder carriage model” (Eur J Med Chem, 2022).
